Common to all, as to assay type: cell-based
The target of assay [1] is Protein cereblon/E3 ubiquitin-protein ligase XIAP (Homo sapiens) (UniProt P98170+Q96SW2). As to the kind of experiment: PROTAC activity at CRBN/IAP in human MM1.S cells assessed as induction of XIAP degradation at 0.1 uM incubated for 3 hrs by diaPASEF-based proteomics analysis. In short, it runs like this: (§1)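 MM.1S cells exposed to DMSO or 0.1 μM compound for 3 h, then washed with PBS and snap-frozen. Lysed in 8 M urea/EPPS pH 8.5 buffer. 50 μg protein reduced, alkylated, precipitated, then digested with LysC and trypsin. Analysed by diaPASEF on timsTOF Pro2. Missing values imputed from a Gaussian distribution; log2 fold change versus DMSO with limma statistics.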
Sequence of Protein cereblon/E3 ubiquitin-protein ligase XIAP (Homo sapiens) (P98170 whole entry, looked up): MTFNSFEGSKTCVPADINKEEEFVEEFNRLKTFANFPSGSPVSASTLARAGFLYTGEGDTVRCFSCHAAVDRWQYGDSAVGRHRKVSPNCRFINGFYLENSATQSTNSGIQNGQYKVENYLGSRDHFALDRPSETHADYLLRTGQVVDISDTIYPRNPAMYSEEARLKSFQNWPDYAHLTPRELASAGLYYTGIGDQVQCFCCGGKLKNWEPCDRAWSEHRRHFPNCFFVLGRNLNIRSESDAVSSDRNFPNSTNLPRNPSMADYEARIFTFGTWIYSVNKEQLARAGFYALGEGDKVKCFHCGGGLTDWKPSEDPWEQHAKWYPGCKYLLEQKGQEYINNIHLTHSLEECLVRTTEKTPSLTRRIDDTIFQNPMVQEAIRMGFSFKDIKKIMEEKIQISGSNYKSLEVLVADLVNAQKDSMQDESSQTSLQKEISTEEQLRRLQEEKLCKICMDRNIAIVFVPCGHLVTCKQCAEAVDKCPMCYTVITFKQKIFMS
Sequence of Protein cereblon/E3 ubiquitin-protein ligase XIAP (Homo sapiens) (Q96SW2 whole entry, looked up): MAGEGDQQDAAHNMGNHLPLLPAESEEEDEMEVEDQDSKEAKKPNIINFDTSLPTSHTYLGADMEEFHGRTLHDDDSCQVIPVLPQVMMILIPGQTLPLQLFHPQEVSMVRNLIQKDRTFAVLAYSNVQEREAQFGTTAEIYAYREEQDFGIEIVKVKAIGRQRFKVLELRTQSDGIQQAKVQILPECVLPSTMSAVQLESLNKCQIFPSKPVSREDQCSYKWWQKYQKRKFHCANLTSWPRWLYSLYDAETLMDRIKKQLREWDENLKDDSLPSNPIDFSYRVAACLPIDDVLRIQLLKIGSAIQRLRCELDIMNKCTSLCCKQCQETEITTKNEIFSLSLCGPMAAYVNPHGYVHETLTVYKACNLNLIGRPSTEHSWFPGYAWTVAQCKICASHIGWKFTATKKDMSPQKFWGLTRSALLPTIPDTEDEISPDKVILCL

In assay [2] the target is Protein cereblon/Baculoviral IAP repeat-containing protein 2 (Homo sapiens) (UniProt Q13490+Q96SW2). As to the kind of experiment: PROTAC activity at CRBN/IAP in human MM1.S cells assessed as induction of cIAP1 degradation at 100 nM incubated for 3 hrs by diaPASEF-based analysis. The procedure, abridged:
as §1

Assay [3] concerns the target Protein cereblon/Baculoviral IAP repeat-containing protein 3 (Homo sapiens) (UniProt Q13489+Q96SW2). As to the kind of experiment: PROTAC activity at CRBN/IAP in human MM1.S cells assessed as induction of cIAP2 degradation at 100 nM incubated for 3 hrs by diaPASEF-based analysis. The procedure, abridged:
as §1

Assay [4] concerns the target Protein cereblon-IAP (Homo sapiens) (UniProt P98170+Q13489+Q13490+Q96SW2). As to the kind of experiment: PROTAC activity at CRBN/IAP in human MM1.S cells assessed as induction of CRBN degradation at 100 nM incubated for 3 hrs by diaPASEF-based analysis. In short, it runs like this: as §1
Assay [5] deals with Cereblon/Ikaros (Homo sapiens) (UniProt Q96SW2+Q13422). As to the kind of experiment: PROTAC activity at CRBN/IKZF1 in human MM1.S cells assessed as induction of IKZF1 degradation at 100 nM incubated for 3 hrs by diaPASEF-based analysis. In short, it runs like this:
as §1

The target in assay [6] is Protein cereblon/Zinc finger protein Aiolos (Homo sapiens) (UniProt Q96SW2+Q9UKT9). As to the kind of experiment: PROTAC activity at CRBN/IKZF3 in human MM1.S cells assessed as induction of IKZF3 degradation at 100 nM incubated for 3 hrs by diaPASEF-based analysis. The procedure, abridged: as §1
Sequence of Protein cereblon/Zinc finger protein Aiolos (Homo sapiens) (Q96SW2 whole entry, looked up): as above
Sequence of Protein cereblon/Zinc finger protein Aiolos (Homo sapiens) (Q9UKT9 whole entry, looked up): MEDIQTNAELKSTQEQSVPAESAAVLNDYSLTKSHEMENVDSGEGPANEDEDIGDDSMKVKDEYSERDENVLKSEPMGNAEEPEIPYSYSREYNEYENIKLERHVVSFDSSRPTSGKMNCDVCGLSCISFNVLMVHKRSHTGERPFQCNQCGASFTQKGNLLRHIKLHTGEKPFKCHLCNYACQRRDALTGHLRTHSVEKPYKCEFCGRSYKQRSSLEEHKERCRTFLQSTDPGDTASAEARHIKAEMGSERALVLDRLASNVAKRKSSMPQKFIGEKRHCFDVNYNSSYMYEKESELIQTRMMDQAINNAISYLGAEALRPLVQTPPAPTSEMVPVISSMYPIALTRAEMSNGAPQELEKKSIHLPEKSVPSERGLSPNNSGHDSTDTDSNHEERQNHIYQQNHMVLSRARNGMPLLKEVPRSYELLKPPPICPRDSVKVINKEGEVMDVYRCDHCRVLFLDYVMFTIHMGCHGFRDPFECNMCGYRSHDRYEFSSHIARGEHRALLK
In assay [7] the target is von Hippel-Lindau disease tumor suppressor (Homo sapiens) (UniProt P40337). As to the kind of experiment: Induction of VHL degradation in human MM1.S cells at 100 nM incubated for 3 hrs by diaPASEF-based analysis. In short, it runs like this: as §1
Sequence of von Hippel-Lindau disease tumor suppressor (Homo sapiens) (P40337 whole entry, looked up): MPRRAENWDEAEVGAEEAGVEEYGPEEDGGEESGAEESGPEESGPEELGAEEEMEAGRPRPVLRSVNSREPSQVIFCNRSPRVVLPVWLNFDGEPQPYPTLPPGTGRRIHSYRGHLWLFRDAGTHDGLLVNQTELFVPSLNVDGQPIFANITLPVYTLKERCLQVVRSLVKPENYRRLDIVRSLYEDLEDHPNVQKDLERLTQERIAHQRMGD

Activity calls are given as the source filed them. The rule behind the calls is not given here.

The source of these data is ChEMBL document CHEMBL5338733, “Heterobifunctional Ligase Recruiters Enable pan-Degradation of Inhibitor of Apoptosis Proteins” (J Med Chem, 2023).

Sequence of Protein cereblon/Baculoviral IAP repeat-containing protein 2 (Homo sapiens) (Q13490 whole entry, looked up): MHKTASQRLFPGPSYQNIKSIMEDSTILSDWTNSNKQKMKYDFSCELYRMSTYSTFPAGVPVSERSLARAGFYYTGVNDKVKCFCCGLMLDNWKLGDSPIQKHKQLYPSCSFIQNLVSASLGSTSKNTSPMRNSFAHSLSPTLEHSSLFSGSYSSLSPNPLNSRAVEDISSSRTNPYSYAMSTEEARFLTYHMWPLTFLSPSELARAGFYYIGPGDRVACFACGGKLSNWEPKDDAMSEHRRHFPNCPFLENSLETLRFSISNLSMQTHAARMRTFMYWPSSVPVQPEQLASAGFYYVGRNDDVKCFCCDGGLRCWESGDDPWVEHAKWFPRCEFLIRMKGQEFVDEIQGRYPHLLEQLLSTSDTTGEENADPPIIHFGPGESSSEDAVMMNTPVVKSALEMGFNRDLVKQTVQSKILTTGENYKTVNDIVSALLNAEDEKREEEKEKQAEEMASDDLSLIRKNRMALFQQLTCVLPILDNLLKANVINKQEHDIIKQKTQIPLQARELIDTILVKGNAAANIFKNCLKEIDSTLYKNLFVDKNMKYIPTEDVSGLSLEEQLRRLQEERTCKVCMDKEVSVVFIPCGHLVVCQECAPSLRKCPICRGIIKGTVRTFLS
Sequence of Protein cereblon/Baculoviral IAP repeat-containing protein 2 (Homo sapiens) (Q96SW2 whole entry, looked up): as the sequence (Q96SW2 whole entry, looked up) above
Sequence of Protein cereblon-IAP (Homo sapiens) (P98170 whole entry, looked up): as the sequence (P98170 whole entry, looked up) above
Sequence of Protein cereblon-IAP (Homo sapiens) (Q13489 whole entry, looked up): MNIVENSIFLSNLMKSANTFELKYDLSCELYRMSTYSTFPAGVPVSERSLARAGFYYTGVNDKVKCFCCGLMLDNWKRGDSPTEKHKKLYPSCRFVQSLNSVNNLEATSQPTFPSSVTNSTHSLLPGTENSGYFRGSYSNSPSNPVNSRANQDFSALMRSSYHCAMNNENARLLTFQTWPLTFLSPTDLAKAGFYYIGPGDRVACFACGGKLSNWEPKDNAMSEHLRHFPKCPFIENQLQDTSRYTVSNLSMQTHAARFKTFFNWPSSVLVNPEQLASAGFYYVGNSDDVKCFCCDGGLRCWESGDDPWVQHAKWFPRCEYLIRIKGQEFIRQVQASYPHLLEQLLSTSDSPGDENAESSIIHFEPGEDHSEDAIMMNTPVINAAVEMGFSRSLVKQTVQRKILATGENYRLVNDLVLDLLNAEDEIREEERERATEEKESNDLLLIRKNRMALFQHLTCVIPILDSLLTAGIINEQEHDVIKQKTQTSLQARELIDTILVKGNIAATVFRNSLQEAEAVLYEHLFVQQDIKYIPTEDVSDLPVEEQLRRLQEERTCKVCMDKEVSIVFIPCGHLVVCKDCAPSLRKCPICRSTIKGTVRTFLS
Sequence of Protein cereblon-IAP (Homo sapiens) (Q13490 whole entry, looked up): as the sequence (Q13490 whole entry, looked up) above
Sequence of Protein cereblon-IAP (Homo sapiens) (Q96SW2 whole entry, looked up): as the sequence (Q96SW2 whole entry, looked up) above
Sequence of Protein cereblon/Baculoviral IAP repeat-containing protein 3 (Homo sapiens) (Q13489 whole entry, looked up): as the sequence (Q13489 whole entry, looked up) above
Sequence of Protein cereblon/Baculoviral IAP repeat-containing protein 3 (Homo sapiens) (Q96SW2 whole entry, looked up): as the sequence (Q96SW2 whole entry, looked up) above

Turning to `CN[C@@H](C)C(=O)N[C@H](C(=O)N1C[C@@H](Oc2cccc(OCCCCCCOCCCCCCOCCCCCCNc3cccc4c3C(=O)N(C3CCC(=O)NC3=O)C4=O)c2)C[C@H]1C(=O)N[C@@H]1CCCc2ccccc21)C1CCCCC1` (some centres not stated), the result in assay [1] was Active. Also, the result in assay [2], in assay [3], in assay [4], in assay [5], in assay [6] and in assay [7] was inactive.
